# Where two headings read alike, the source gives them in different places. Positions of bridges follow the written chain, without caps; N, C: chain ends. Residues, ends and D or L forms follow the SMILES beside them. *: point of attachment. Fmoc = O=C(OCC1c2ccccc2-c2ccccc21)*
# Key:
# [1] = cited from earlier work
# S. aureus = experiment: Membrane fluidity assay, Laurdan GP; assay type: cell-based, Staphylococcus aureus; conditions: 5-80 µM, 1 h, n=3
# S. aureus CGMCC 1.90032 [2] = experiment: Mouse mastitis model; assay type: in vivo; conditions: compared with NC group
# Summary of the method: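 Female ICR mice 10 d post-partum, separated from pups 2 h before infection. Under anaesthesia, nipple tip trimmed 0.5 mm. Mid-log S. aureus CGMCC 1.90032 (PBS-washed, 1×10^3 CFU/mL, 100 µL) inoculated via the fourth-pair nipple ducts. Test compound (100 or 200 µM) given intraductally 3 h post-infection. Groups: uninfected, untreated, ceftiofur sodium 200 µM. Mammary and spleen organ indices recorded.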
# [3] = system: E. coli liposomes (polar lipid extracts); experiment: Membrane fluidity assay, Laurdan GP; assay type: cell-based, Escherichia coli; conditions: 5-80 µM, 1 h, concentration-dependent, n=3
# E. coli CGMCC 1.90026 [4] = experiment: Membrane integrity, PI uptake by flow cytometry; assay type: cell-based, Escherichia coli; conditions: range over 5-80 µM and both E. coli strains (Fig. 7A, Figure S15A)
# Summary of the method: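 Clinical E. coli CGMCC 1.90026 treated with test compound at 5, 20, 40 or 80 µM. Propidium iodide-positive cells counted by flow cytometry as the membrane penetration rate.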
# E. coli = experiment: Cytoplasmic membrane potential, DiSC3; assay type: cell-based, Escherichia coli; conditions: DiSC3-5, 5-80 µM, no dose-dependent effect
# Summary of the method: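 Clinical isolate E. coli CGMCC 1.90026 exposed to test compound. Cytoplasmic membrane potential change followed with the potentiometric dye DiSC3-5.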
# E. coli CGMCC 1.90026 [5] = experiment: Time-kill kinetics; assay type: cell-based, Escherichia coli; conditions: 1×, 2× or 4× MIC
# Summary of the method: (§1)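 Counts on MHA at 0, 0.5, 1, 2, 4, 6, 8, 10 and 24 h, in triplicate. MDK99 and MDK99.99 are the minimum times to 99% and 99.99% kill.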
# E. coli CGMCC 1.90026 [6] = experiment: Mutation-proof concentration; assay type: cell-based, Escherichia coli
# E. coli CGMCC 1.90026 [7] = experiment: Mouse mastitis model; assay type: in vivo
# Summary of the method: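 Female ICR mice 10 d post-partum, pups removed 2 h before infection. Under anaesthesia, 0.5 mm trimmed from the fourth nipple pair. Mid-log E. coli CGMCC 1.90026 (PBS-washed, 5×10^3 CFU/mL, 100 µL) given through the nipple duct. 3 h later, test compound (100 or 200 µM) given via the mammary duct. Groups: uninfected, untreated, ceftiofur sodium 200 µM. Mammary TNF-α, IL-1β, IL-6 and IL-2 measured.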
# S. aureus CGMCC 1.90032 [8] = experiment: Mutation-proof concentration; assay type: cell-based, Staphylococcus aureus
# [9] = CMC determination with ANS fluorescent probe; assay type: physicochemical; conditions: in PBS
# Summary of the method: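 CMC is the crossing point of the 480 nm intensity plotted against log peptide concentration. A parallel run at 80 µM peptide adds LPS or LTA (final 1 µM) to test their effect on assembly.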
# S. aureus CGMCC 1.90032 [10] = experiment: Time-kill kinetics; assay type: cell-based, Staphylococcus aureus
# Summary of the method: as §1
# [11] = in comparison to self-assembled nanoparticles CPC-2; cited from earlier work
# [12] = cited from earlier work; remark: listed apart in the source
# mouse erythrocytes = experiment: Hemolysis assay; assay type: cell-based; conditions: 128 μM peptide, 8% mouse erythrocytes, 1 h, OD 540 nm; n=5
# Summary of the method: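 Test compound (1–128 µM final) mixed 1:1 by volume with 8% mouse erythrocytes, 37 °C, 1 h. Spun 1500 rpm, 5 min, and supernatant A540 read. PBS set 0% and 0.1% Triton X-100 set 100%. Hemolysis (%) = (A_peptide−A0)/(A100−A0)×100.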
# [13] = Proteolytic stability in trypsin, HPLC; assay type: in vitro ADME; conditions: trypsin (1 w/v%)
# Summary of the method: (§2)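 Test compound (2560 µM) incubated with 1 w/v% trypsin at 37 °C. Aliquots taken at 0.5, 1, 2, 4 and 6 h, diluted to 256 µM in 0.1% TFA/water and quantified by HPLC. Remaining peptide calculated as a time course; n=3.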
# trypsin [14] = experiment: Proteolytic stability in trypsin, HPLC; assay type: in vitro ADME; conditions: 1 w/v% trypsin, after 4 h, HPLC
# Summary of the method: as §2
# E. coli ATCC 25922 = experiment: Serum stability test; assay type: in vitro ADME, Escherichia coli; conditions: 37°C, 8 h, MIC vs E. coli ATCC 25922
# [15] = Metabolic stability in liver tissue homogenate, HPLC; assay type: in vitro ADME; conditions: mouse liver tissue homogenate 50 mg/mL, 8 h, mean of n=3
# [16] = Particle size of self-assembled AMPs; assay type: physicochemical; conditions: 80 µM peptide, SEM/TEM
# Summary of the method: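 Test compound at 80 µM, alone or with LPS or LTA (final 1 µM), imaged by SEM and TEM to assess assembly morphology and particle size.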
# [17] = LTA binding assay with BC probe; parameters: species or system S. aureus; conditions: BC probe 10 µM, LTA 1 µM, Tris 50 mM pH 7.4; 0.125-64 µM peptide; n=3
# ζ-potential = assay type: physicochemical; conditions: 80 µM in PBS pH 7.4, room temperature
# [18] = LPS binding assay with BC probe; parameters: species or system E. coli; conditions: BC probe 10 µM, LPS 1 µM, Tris 50 mM pH 7.4; 0.125-64 µM peptide; n=3
# trypsin [19] = experiment: Trypsin resistance of LPS-induced nanofibers versus nanoparticles, HPLC; assay type: in vitro ADME; conditions: n=3
# Summary of the method: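 Peptide (80 µM), LPS (1 µM) and trypsin (10 µM) combined in different orders. In one arm LPS pre-forms nanofibers before trypsin; in another peptide is pre-incubated with trypsin before LPS. A non-specific assembly condition serves as reference. Peptide retention measured by HPLC and expressed as a ratio to that reference; n=3.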
molecule,measurement,setting,value
BP-KLVFF -RLYLRIGRR [HDMP],time to complete transformation from nanoparticles to nanofibers,[1]; LTA induction,48 h
BP-KFFVLK-RLKLILKSK [BET],time to complete transformation from nanoparticles to nanofibers,[1]; LPS induction,72 h
CC(C)[C@@H]1NC(=O)CNC(=O)[C@H](CC(N)=O)NC(=O)[C@H](CCCNC(=N)N)NC(=O)[C@H](Cc2ccc(O)cc2)NC(=O)[C@H](C(C)C)NC(=O)[C@@H](NC(=O)[C@@H](NC(=O)[C@H](CC(N)=O)NC(=O)[C@H](Cc2c[nH]c3ccccc23)NC(=O)[C@H](C)NC(=O)[C@H](Cc2ccccc2)NC(=O)CN)C(C)C)CSSC[C@@H](C(=O)N[C@@H](Cc2c[nH]cn2)C(=O)N[C@@H](CCCNC(=N)N)C(=O)N[C@@H](CCCNC(=N)N)C(=O)N[C@@H](C)C(=O)N[C@@H](CC(N)=O)C(N)=O)NC(=O)[C@H](C(C)C)NC(=O)[C@H](CCCNC(=N)N)NC1=O [N6] (H-GFAWNVCVYRNGVRVCHRRAN-NH2; disulfide 7-16),Laurdan GP (membrane fluidity),S. aureus,also increased
same,indices of the mammary gland and spleen,S. aureus CGMCC 1.90032 [2],significantly decreased
same,Laurdan GP (membrane fluidity),[3],significant increase in Laurdan GP
same,membrane penetration rates toward E. coli,E. coli CGMCC 1.90026 [4],2.34 -80.7%
same,plasma membrane depolarization,E. coli,underwent depolarization
same,time to complete eradication,E. coli CGMCC 1.90026 [5],≤ 4 h
same,SI (MPCs/MIC),E. coli CGMCC 1.90026 [6],6.4
same,histopathology of mammary gland (HE),E. coli CGMCC 1.90026 [7],significant improvement in inflammatory symptoms
same,"levels of inflammatory factors (TNF-α, IL-1ß, IL-6 and IL-2) in mammary tissue","E. coli CGMCC 1.90026 [7]; 100 or 200 µM, ELISA, n=4",significantly reduced
same,SI (MPCs/MIC),S. aureus CGMCC 1.90032 [8],6.4
same,self-assembly by ANS fluorescence,[9]; fluorescence in direct correlation with concentration,incapable of self-assembling
same,MDK99,S. aureus CGMCC 1.90032 [10]; minimum time for 99% sterilization,1.45 h
same,MDK99.99,S. aureus CGMCC 1.90032 [10]; minimum time for 99.99% sterilization,1.99 h
Chitosan-GPLGVRGC-PEG2000- CGGG(KLAKLAK)2 [CPC-1],prolongation of the half-life at the site of infection,[11],fourfold
FLGALFRALSRLL [PTP-7],stability in serum,[12]; before self-assembly,2 h
same,stability in serum,[12]; by self-assembly technology,more than 5 h
CC(C)[C@@H]1NC(=O)CNC(=O)[C@H](CC(N)=O)NC(=O)[C@H](CCCNC(=N)N)NC(=O)[C@H](Cc2ccc(O)cc2)NC(=O)[C@H](C(C)C)NC(=O)[C@@H](NC(=O)[C@@H](NC(=O)[C@H](CC(N)=O)NC(=O)[C@H](Cc2c[nH]c3ccccc23)NC(=O)[C@H](C)NC(=O)[C@H](Cc2ccccc2)NC(=O)CN)C(C)C)CSSC[C@@H](C(=O)N[C@@H](Cc2cnc[nH]2)C(=O)N[C@@H](CCCNC(=N)N)C(=O)N[C@@H](CCCNC(=N)N)C(=O)N[C@@H](C)C(=O)N[C@@H](CC(N)=O)C(N)=O)NC(=O)[C@H](C(C)C)NC(=O)[C@H](CCCNC(=N)N)NC1=O [N6] (H-GFAWNVCVYRNGVRVCHRRAN-NH2; disulfide 7-16),hemolysis rate,mouse erythrocytes,no hemolysis
same,"metabolised at 0.5 h, 2560 µM",[13],> 50%
same,degradation in trypsin,trypsin [14],completely degraded
same,MIC after incubation in 25% serum,E. coli ATCC 25922,twofold
same,peptide retention rate in liver tissue,[15],less than 9.76%
CC(C)C[C@H](NC(=O)[C@H](CCCCN)NC(=O)OCC1c2ccccc2-c2ccccc21)C(=O)N[C@H](C(=O)N[C@@H](Cc1ccccc1)C(=O)N[C@@H](Cc1ccccc1)C(=O)N[C@@H](CCCCN)C(=O)NCC(=O)N[C@@H](Cc1ccccc1)C(=O)N[C@@H](C)C(=O)N[C@@H](Cc1c[nH]c2ccccc12)C(=O)N[C@@H](CC(N)=O)C(=O)N[C@H](C(=O)N[C@H]1CSSC[C@@H](C(=O)N[C@@H](Cc2c[nH]cn2)C(=O)N[C@@H](CCCNC(=N)N)C(=O)N[C@@H](CCCNC(=N)N)C(=O)N[C@@H](C)C(=O)N[C@@H](CC(N)=O)C(N)=O)NC(=O)[C@H](C(C)C)NC(=O)[C@H](CCCNC(=N)N)NC(=O)[C@H](C(C)C)NC(=O)CNC(=O)[C@H](CC(N)=O)NC(=O)[C@H](CCCNC(=N)N)NC(=O)[C@H](Cc2ccc(O)cc2)NC(=O)[C@H](C(C)C)NC1=O)C(C)C)C(C)C [FKN] (Fmoc-KLVFFKGFAWNVCVYRNGVRVCHRRAN-NH2; disulfide 13-22),particle sizes of nanoparticles,[16],69.78±11.56 nm
same,affinity to LTA of S. aureus,[17],even greater than that of N6
same,"remaining at 6 h, 2560 µM","[13]; peptide retention rate, 1 w/v% trypsin, 6 h, HPLC, mean of n=3",44.2%
same,MIC after incubation in 25% serum,E. coli ATCC 25922,stable MICs
same,time to complete eradication,E. coli CGMCC 1.90026 [5],≤ 4 h
same,zeta-potential,ζ-potential,24 mV
same,affinity to LPS of E. coli,[18],even greater than that of N6
same,protein retention rate of nanofibers,"trypsin [19]; 80 µM peptide pre-incubated with LPS 1 µM, then trypsin 10 µM 0.5 h",90.1%
same,protein retention rate of nanoparticles,"trypsin [19]; 80 µM peptide without LPS pre-assembly, trypsin 10 µM 0.5 h",76.63%
same,peptide retention rate in liver tissue,[15],33.93%
same,critical micelle concentration (CMC),"[9]; ANS 25.6 µM, 1 h, fluorescence at 480 nm vs log concentration",7.94 µM
same,time to complete kill,S. aureus CGMCC 1.90032 [10]; various concentrations,≤ 1 h

# Source: PMC11526549 (Journal of Nanobiotechnology, 2024)
